# Measurements taken from ChEMBL document CHEMBL4706717, “Covalent Occlusion of the RORγt Ligand Binding Pocket Allows Unambiguous Targeting of an Allosteric Site” (ACS Med Chem Lett, 2021).
# pIC50: −log10 of the molar value. Calls of active or inactive are those of the source. The rule behind the calls is not given here.
# Legend:
# [1] = target: T1, Peroxisome proliferator-activated receptor gamma (Homo sapiens) (UniProt P37231); test: Binding affinity to PPARgamma (unknown origin)
# T1 sequence (whole entry): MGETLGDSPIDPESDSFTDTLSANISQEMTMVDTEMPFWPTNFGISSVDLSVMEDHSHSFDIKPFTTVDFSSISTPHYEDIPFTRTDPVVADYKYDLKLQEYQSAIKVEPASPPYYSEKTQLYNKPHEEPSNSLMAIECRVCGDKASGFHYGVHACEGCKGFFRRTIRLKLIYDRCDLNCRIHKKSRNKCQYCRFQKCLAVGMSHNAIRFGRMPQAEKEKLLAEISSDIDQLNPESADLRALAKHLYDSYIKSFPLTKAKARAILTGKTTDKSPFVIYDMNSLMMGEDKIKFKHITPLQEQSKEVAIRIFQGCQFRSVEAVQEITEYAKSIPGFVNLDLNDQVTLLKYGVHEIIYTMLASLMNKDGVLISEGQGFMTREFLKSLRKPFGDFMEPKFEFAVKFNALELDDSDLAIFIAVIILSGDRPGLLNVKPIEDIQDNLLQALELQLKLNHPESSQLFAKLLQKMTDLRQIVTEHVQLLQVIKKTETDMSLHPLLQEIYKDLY
# [2] = target: T2, Nuclear receptor ROR-gamma (Homo sapiens, UniProt P51449); test: Orthosteric inverse agonist activity at recombinant human N-terminal His6-tagged RORgammat ligand binding domain (265 to 518 residues) expressed in Escherichia coli BL21 (DE3) assessed as reduction in coactivator, N-terminal biotinylated SRC-1 box2 peptide recruitment incubated for 60 mins by TR-FRET assay
# T2 sequence (P51449 whole entry): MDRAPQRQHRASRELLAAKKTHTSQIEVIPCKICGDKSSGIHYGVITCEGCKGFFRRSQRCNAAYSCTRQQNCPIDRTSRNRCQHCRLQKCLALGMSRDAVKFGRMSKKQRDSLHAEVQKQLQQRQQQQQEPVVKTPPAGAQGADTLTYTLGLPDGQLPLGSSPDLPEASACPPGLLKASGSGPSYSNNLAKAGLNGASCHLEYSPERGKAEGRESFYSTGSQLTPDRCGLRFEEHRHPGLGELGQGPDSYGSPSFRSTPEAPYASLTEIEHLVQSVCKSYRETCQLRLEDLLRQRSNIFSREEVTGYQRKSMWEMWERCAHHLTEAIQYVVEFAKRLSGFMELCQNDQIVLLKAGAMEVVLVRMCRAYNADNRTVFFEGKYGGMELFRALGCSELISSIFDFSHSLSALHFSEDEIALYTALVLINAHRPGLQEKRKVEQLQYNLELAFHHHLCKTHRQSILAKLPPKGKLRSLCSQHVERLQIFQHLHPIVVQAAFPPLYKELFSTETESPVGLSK
# [3] = target: T3, Nuclear receptor ROR-gamma (Homo sapiens) (UniProt P51449); test: (§1) Orthosteric agonist activity at GW9662-ligated recombinant human N-terminal His6-tagged RORgammat ligand binding domain (265 to 518 residues) expressed in Escherichia coli BL21 (DE3) assessed as increase in coactivator, N-terminal biotinylated SRC-1 box2 peptide recruitment in presence of GW9662 incubated for 60 mins by TR-FRET assay
# T3 sequence (whole entry): T2 sequence (P51449 whole entry)
# In short: (§2)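 Dose response: probe and His6-RORγt LBD (265-518, 20 μM) co-titrated (1.4x series, top 10 eq, 200 μM) in pH 5.8 TRIS/NaCl/CHAPS/BSA buffer overnight (4°C or RT per compound). Then 100 nM LBD, 100 nM biotin-SRC-1 box2, Tb anti-His, d2-streptavidin in HEPES pH 7.5, 150 mM NaCl, 5 mM DTT, 0.1% BSA, 0.1 mM CHAPS, 1% DMSO; top probe 1 μM; 60 min RT; 665/620 nm ratio; four-parameter fit; triplicate, ≥2 experiments.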
# [4] = target: T3, Nuclear receptor ROR-gamma (Homo sapiens); test: as §1, with “2-chloro-N-(2,6-dimethylphenyl)-5-nitrobenzamide-ligated” for “GW9662-ligated”, “2-chloro-N-(2,6-dimethylphenyl)-5-nitrobenzamide” for “GW9662”; in short: as §2
# [5] = target: T3, Nuclear receptor ROR-gamma (Homo sapiens); test: as §1, with “2-chloro-5-nitro-N-(2-(trifluoromethyl)phenyl)benzamide-ligated” for “GW9662-ligated”, “2-chloro-5-nitro-N-(2-(trifluoromethyl)phenyl)benzamide” for “GW9662”; in short: as §2
# [6] = target: T3, Nuclear receptor ROR-gamma (Homo sapiens); test: as §1, with “2-chloro-5-nitro-N-o-tolylbenzamide-ligated” for “GW9662-ligated”, “2-chloro-5-nitro-N-o-tolylbenzamide” for “GW9662”; in short: as §2
# Homo sapiens = species on record: Homo sapiens; test: Binding affinity to recombinant human N-terminal His6-tagged RORgammat ligand binding domain (265 to 507 residues) Cys320Ala mutant expressed in Escherichia coli BL21 (DE3) incubated for overnight by Q-TOF-MS analysis
# In short: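 Ligation of His6-RORγt LBD (residues 265-507, used for mutagenesis work) at 20 μM with 5-10 eq probe in 50 mM TRIS (pH 5.3-5.8), 50 mM NaCl, 5 mM CHAPS, 0.1% BSA, continuous mixing overnight at 4°C or RT; LC-MS Q-TOF, deconvoluted spectra; percent ligation from ratio of mass peaks.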
# [7] = target: T3, Nuclear receptor ROR-gamma (Homo sapiens); settings: filed as inverse agonist, dose 10.0 µM
# [8] = target: T3, Nuclear receptor ROR-gamma (Homo sapiens); settings: filed as inverse agonist, dose 10.0 µM; remark: listed apart in the source
SMILES,Activity [1],also measured
Cc1cccc(NC(=O)c2cc([N+](=O)[O-])ccc2Cl)c1,Active,–
CC(C)NC(=O)c1cc([N+](=O)[O-])ccc1Cl,Active,–
Cc1ccccc1NC(=O)c1cc([N+](=O)[O-])ccc1Cl,Active,pIC50 [2]: 7.11
CC(C)CCC[C@@H](C)[C@H]1CC[C@H]2[C@@H]3CC=C4C[C@@H](O)CC[C@]4(C)[C@H]3CC[C@]12C,–,Activity [3]: inactive; Activity [4]: inactive; Activity [5]: inactive; Activity [6]: inactive
COc1ccc(NC(=O)c2cc([N+](=O)[O-])ccc2Cl)cc1,Active,–
O=C(Nc1ccccc1)c1cc(Cl)ccc1[N+](=O)[O-],inactive,–
O=C(Nc1ccccc1)c1cc([N+](=O)[O-])ccc1Cl,–,Activity (Homo sapiens): inactive; pIC50 [2]: 7.07
O=C(O)c1ccc(NCc2c(-c3c(Cl)cccc3C(F)(F)F)noc2-c2cc[nH]c2)cc1,–,ΔTm [7]: 2.1 °C
C=CCNC(=O)c1cc([N+](=O)[O-])ccc1Cl,Active,–
O=C(Nc1ccc([N+](=O)[O-])cc1)c1cc([N+](=O)[O-])ccc1Cl,Active,–
O=C(NC1CCCCC1)c1cc([N+](=O)[O-])ccc1Cl,Active,–
O=C(c1cc([N+](=O)[O-])ccc1Cl)n1cccc1,inactive,–
O=C(Nc1ccsc1)c1cc([N+](=O)[O-])ccc1Cl,Active,pIC50 [2]: 6.91
C[C@H]1O[C@@H](O[C@H]2[C@@H](O)C[C@H](O[C@H]3[C@@H](O)C[C@H](O[C@H]4CC[C@@]5(C)[C@H](CC[C@@H]6[C@@H]5C[C@@H](O)[C@]5(C)[C@@H](C7=CC(=O)OC7)CC[C@]65O)C4)O[C@@H]3C)O[C@@H]2C)C[C@H](O)[C@@H]1O,–,ΔTm [8]: -0.2 °C
O=C(NCc1ccccc1)c1cc([N+](=O)[O-])ccc1Cl,Active,–
Cc1ccc(NC(=O)c2cc([N+](=O)[O-])ccc2Cl)cc1,Active,–
